# From ChEMBL document CHEMBL4190289, “Antifungal and Cytotoxic β-Resorcylic Acid Lactones from a Paecilomyces Species” (J Nat Prod, 2017)
# Structures can show the parent of a compound that is named as a salt.
# Assays:
# A549 = assay: Cytotoxicity against human A549 cells after 72 hrs by MTT assay; format: functional, cell-based; conditions: A549, 72 h
# Procedure, shortened: (§1)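 MTT colorimetric readout. DMSO stocks serially diluted in culture medium to final 50, 10, 2, 0.4, 0.08 and 0.016 μM, quadruplicate wells per concentration. Adriamycin as positive control. Inhibition rate computed from treated, control and blank OD. IC50 by nonlinear regression of logistic dose–response curves. Means ± SD of three independent experiments.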
# MCF7 = assay: Cytotoxicity against human MCF7 cells after 72 hrs by MTT assay; format: functional, cell-based; conditions: MCF7, 72 h; procedure, shortened: as §1
# HeLa = assay: Cytotoxicity against human HeLa cells after 72 hrs by MTT assay; format: functional, cell-based; procedure, shortened: as §1
# Fusarium verticillioides = assay: Antifungal activity against Fusarium verticillioides after 8 hrs by conidial germination assay; format: functional, organism-based
# Procedure, shortened: (§2)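 Conidia from PDA cultures (P. litchii 7-day-old, F. verticillioides 3-day-old), diluted in half-strength PDB, counted and used immediately. Samples in DMSO as 2-fold series; final 0.625 to 80 μg/mL. Incubated 8 h at 30 °C, 150 rpm. Germination scored microscopically (germ tube ≥1.5× spore diameter), >200 conidia per replicate, triplicate. Thiram positive, DMSO negative control. IC50 from logistic nonlinear regression.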
# Phytophthora litchii = assay: Antifungal activity against Peronophythora litchii after 8 hrs by conidial germination assay; format: functional, organism-based; procedure, shortened: as §2
SMILES,IC50 (Fusarium verticillioides),IC50 (Phytophthora litchii),IC50 (A549),IC50 (MCF7),IC50 (HeLa)
COc1cc(O)c2c(c1)[C@H]1O[C@@H]1CC1=C(O)C(=O)C[C@@H]1C[C@H](C)OC2=O,> 100 µM,> 100 µM,> 10 µM,> 10 µM,> 10 µM
C[C@@H]1C/C=C/CC[C@@H](O)CC(=O)Cc2cc(O)cc(O)c2C(=O)O1,> 100 µM,> 100 µM,> 10 µM,> 10 µM,> 10 µM
C[C@H]1C/C=C/CC(=O)CC/C=C/c2cc(O)cc(O)c2C(=O)O1,> 100 µM,> 100 µM,3.9 µM,6.9 µM,3.6 µM
COc1cccc2c1C(=O)c1c(O)c3c(c(O)c1C2=O)C[C@@](O)(C(=O)CO)C[C@@H]3O[C@H]1C[C@H](N)[C@H](O)[C@H](C)O1 [DOXORUBICIN HYDROCHLORIDE],–,–,0.1 µM,–,0.3 µM
COc1cc(O)c2c(c1)[C@H]1O[C@@H]1C[C@H](O)[C@H](O)C(=O)/C=C\C[C@H](C)OC2=O [HYPOTHEMYCIN],1.1 µM,1.9 µM,1 µM,3.3 µM,1 µM
C[C@@H]1C/C=C/CCCCC(=O)Cc2cc(O)cc(O)c2C(=O)O1 [MONOCILLIN IV],> 100 µM,33.6 µM,> 10 µM,3.6 µM,> 10 µM
C[C@@H]1C[C@H]2O[C@@H]2/C=C\C=C\C(=O)Cc2cc(O)cc(O)c2C(=O)O1 [MONOCILLIN I],> 100 µM,7.9 µM,2.6 µM,8.1 µM,2.7 µM
C[C@@H]1C[C@H]2O[C@@H]2/C=C\C=C\C(=O)Cc2c(Cl)c(O)cc(O)c2C(=O)O1 [RADICICOL],8 µM,1.4 µM,0.1 µM,0.4 µM,0.1 µM
CN(C)C(=S)SSC(=S)N(C)C [THIRAM],1.7 µM,4.6 µM,–,–,–

# Now from value to molecule, other results behind:
IC50 (Fusarium verticillioides),IC50 (Phytophthora litchii),SMILES,IC50 (A549),IC50 (MCF7),IC50 (HeLa)
> 100 µM,41 µM,C[C@@H]1C[C@H]2C=CC[C@H](CC(=O)Cc3cc(O)cc(O)c3C(=O)O1)O2,4.1 µM,4.9 µM,3.9 µM
> 100 µM,9.2 µM,C[C@@H]1C/C=C/CC/C=C\C(=O)Cc2cc(O)cc(O)c2C(=O)O1,4.1 µM,1.7 µM,3.6 µM
> 100 µM,> 100 µM,COc1cc(O)c2c(c1)[C@H]1O[C@@H]1CC1=C(O)C(=O)C[C@H]1C[C@H](C)OC2=O,> 10 µM,> 10 µM,> 10 µM
> 100 µM,> 100 µM,C[C@@H]1Cc2ccccc2C(=O)Cc2cc(O)cc(O)c2C(=O)O1,> 10 µM,> 10 µM,> 10 µM
> 100 µM,19.3 µM,CO[C@@H]1CC/C=C/C[C@@H](C)OC(=O)c2c(O)cc(O)cc2CC(=O)C1,> 10 µM,> 10 µM,> 10 µM
> 100 µM,9.8 µM,C[C@@H]1C/C=C/CC/C=C/C(=O)Cc2cc(O)cc(O)c2C(=O)O1,1.7 µM,4.1 µM,2.7 µM
> 100 µM,12 µM,C[C@@H]1C[C@H]2O[C@@H]2CC/C=C/C(=O)Cc2cc(O)cc(O)c2C(=O)O1 [MONOCILLIN III],2.1 µM,> 10 µM,3.4 µM
